Calls of active or inactive are those of the source. The rule behind the calls is not given here.

Test [1] has as its system Staphylococcus aureus. Put plainly: AUBKC (0 to 24 hrs) in methicillin-resistant Staphylococcus aureus 33815 infected in in vitro pharmacokinetic model at 1500 mg, iv every 8 hrs using 10^6 CFU/ml inoculum. The class given is functional. The essentials: (§1)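 Single-compartment dilutional in vitro PK model at 37°C in 10% Mueller-Hinton broth, stirred, flow 132 ml/h. […] Inoculum 10^6 CFU/ml added 45 min before dosing, or 10^8 CFU/ml run overnight. Viable counts with β-lactamase neutralisation. AUBKC by log-linear trapezoidal rule, at least triplicate.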

The test system of test [2] is Staphylococcus aureus. Put plainly: Antibacterial activity against methicillin-sensitive Staphylococcus aureus 5956 infected in in vitro pharmacokinetic model assessed as time required to 99.9% killing at 750 mg, iv every 8 hrs using 10^6 CFU/ml inoculum. The class given is functional.
The subject of test [3] is Staphylococcus aureus. Put plainly: Antibacterial activity against methicillin-resistant Staphylococcus aureus 33820 infected in in vitro pharmacokinetic model assessed as time required to 99.9% killing at 1500 mg, iv every 8 hrs using 10^6 CFU/ml inoculum. It counts as functional.
The test system of test [4] is Staphylococcus aureus. Put plainly: Antibacterial activity against methicillin-sensitive Staphylococcus aureus 5956 infected in in vitro pharmacokinetic model assessed as time required to 99% killing at 1500 mg, iv every 8 hrs using 10^6 CFU/ml inoculum. The class given is functional.
Test [5] deals with Staphylococcus aureus. Put plainly: T>MIC for 4-log drop in count in methicillin-resistant Staphylococcus aureus 33922 in in vitro pharmacokinetic model after 24 hrs using 10^8 CFU/ml inoculum. It counts as functional.
For test [6], the system named is Staphylococcus aureus. Put plainly: AUBKC (0 to 24 hrs) in methicillin-resistant Staphylococcus aureus 33922 infected in in vitro pharmacokinetic model at 1500 mg, iv every 8 hrs using 10^8 CFU/ml inoculum. It counts as functional. The essentials:
as §1

Test [7] relates to Staphylococcus aureus. Description: Antibacterial activity against methicillin-sensitive Staphylococcus aureus 5956 infected in in vitro pharmacokinetic model assessed as reduction in viable count at 1500 mg, iv every 8 hrs measured after 36 hrs using 10^6 CFU/ml inoculum. The class given is functional.
In test [8] the test system is Staphylococcus aureus. Description: Antibacterial activity against methicillin-resistant Staphylococcus aureus 33815 infected in in vitro pharmacokinetic model assessed as reduction in viable count at 750 mg, iv every 8 hrs measured after 36 hrs using 10^8 CFU/ml inoculum. The class given is functional. The procedure, abridged: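 PK model at 37°C in 10% MHB. […] A 0.5 McFarland suspension (1 ml) was added and the model run overnight to reach 10^8 CFU/ml before dosing. Counts were spiral-plated on nutrient agar with β-lactamase. Change in log CFU/ml was measured from time 0; at least triplicate.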

Test [9] deals with Staphylococcus aureus. Description: Antibacterial activity against methicillin-resistant Staphylococcus aureus 33827 infected in in vitro pharmacokinetic model assessed as reduction in viable count at 1500 mg, iv every 8 hrs measured after 12 hrs using 10^8 CFU/ml inoculum. It counts as functional. The essentials: (§2)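 Single-compartment dilutional in vitro PK model, 10% Mueller-Hinton broth, 37°C, stirred, dilution 132 ml/h. […] Inoculum 10^6 CFU/ml (added 45 min pre-dose) or 10^8 CFU/ml (run overnight). Viable counts by spiral plating, beta-lactamase neutralization, detection limit 10^2 CFU/ml. At least triplicate.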

Test [10] relates to Staphylococcus aureus. Description: T>MIC for 3-log drop in count in methicillin-sensitive Staphylococcus aureus 5956 in in vitro pharmacokinetic model after 24 hrs using 10^8 CFU/ml inoculum. The class given is functional. The procedure, abridged: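 Dose-ranging: 7–13 simulated regimens per strain giving T>MIC of 0–100% (MIC from 10% MHB), at 106 or 10^8 CFU/ml as stated.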

The subject of test [11] is Staphylococcus aureus. Put plainly: AUBKC (0 to 48 hrs) in methicillin-sensitive Staphylococcus aureus 5956 infected in in vitro pharmacokinetic model at 1500 mg, iv every 8 hrs using 10^6 CFU/ml inoculum. It counts as functional. The procedure, abridged: as §1
Test [12] deals with Staphylococcus aureus. Description: Antibacterial activity against methicillin-resistant Staphylococcus aureus 33829 infected in in vitro pharmacokinetic model assessed as reduction in viable count at 1500 mg, iv every 8 hrs measured after 48 hrs using 10^6 CFU/ml inoculum. It counts as functional. The procedure, abridged:
as §2

Test [13] relates to Staphylococcus aureus. Put plainly: Antibacterial activity against methicillin-resistant Staphylococcus aureus 33820 infected in in vitro pharmacokinetic model assessed as reduction in viable count at 1500 mg, iv every 8 hrs measured after 36 hrs using 10^6 CFU/ml inoculum. It counts as functional. The procedure, abridged: (§3)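 Single-compartment dilutional in vitro PK model, 37°C, stirred, in 10% Mueller-Hinton broth. […] Inoculum 10^6 CFU/ml from a 24-h plate culture was added 45 min before dosing. Viable counts by spiral plating on nutrient agar with β-lactamase neutralization. Log change was taken from time 0; detection limit 10^2 CFU/ml; at least triplicate.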

The subject of test [14] is Staphylococcus aureus. Description: Antibacterial activity against methicillin-resistant Staphylococcus aureus 33815 infected in in vitro pharmacokinetic model assessed as time required to 99.9% killing at 750 mg, iv every 8 hrs using 10^8 CFU/ml inoculum. It counts as functional. The procedure, abridged:
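T99 and T99.9 were taken as the times for the count to fall 99% or 99.9% from time 0, using serial viable counts over 48 h. Inoculum was 10^8 CFU/ml, grown overnight in the model before dosing.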

For test [15], the system named is Staphylococcus aureus. Description: Antibacterial activity against methicillin-resistant Staphylococcus aureus 33921 in in vitro pharmacokinetic model assessed as viable count at 4 times of MIC. The class given is functional. The essentials:
(§4)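 Preexposure population analysis: time-zero model samples plated on nutrient agar without drug and with drug at multiples of the 10% broth MIC. Growth reported as log CFU/ml, detection limit 2 log10.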

Test [16] relates to Staphylococcus aureus. Put plainly: Antibacterial activity against methicillin-resistant Staphylococcus aureus 33820 infected in in vitro pharmacokinetic model assessed as reduction in viable count at 750 mg, iv every 8 hrs measured after 36 hrs using 10^6 CFU/ml inoculum. The class given is functional. The essentials:
as §3

The subject of test [17] is Staphylococcus aureus. Description: Antibacterial activity against methicillin-resistant Staphylococcus aureus 33827 assessed as viable count at 4 times of MIC after 24 hrs using 10^6 CFU/ml inoculum. The class given is functional, organism-based.
Test [18] has as its system Staphylococcus aureus. Description: Antibacterial activity against methicillin-resistant Staphylococcus aureus 33922 infected in in vitro pharmacokinetic model assessed as time required to 99.9% killing at 750 mg, iv every 8 hrs using 10^8 CFU/ml inoculum. It counts as functional.
In test [19] the test system is Staphylococcus aureus. Put plainly: Antibacterial activity against methicillin-resistant Staphylococcus aureus 33921 infected in in vitro pharmacokinetic model assessed as reduction in viable count at 750 mg, iv every 8 hrs measured after 36 hrs using 10^6 CFU/ml inoculum. It counts as functional.
For test [20], the system named is Staphylococcus aureus. Put plainly: Antibacterial activity against methicillin-resistant Staphylococcus aureus 33922 infected in in vitro pharmacokinetic model assessed as reduction in viable count at 1500 mg, iv every 8 hrs measured after 24 hrs using 10^6 CFU/ml inoculum. It counts as functional.
The test system of test [21] is Staphylococcus aureus. Description: Antibacterial activity against methicillin-resistant Staphylococcus aureus 33815 in in vitro pharmacokinetic model assessed as viable count at 6 times of MIC. The class given is functional. The procedure, abridged: (§5)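 Preexposure population analysis profile: model sample at time zero plated on nutrient agar with tomopenem at multiples of the MIC. Growth counted as log CFU/ml, detection limit 2 log10.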

The subject of test [22] is Staphylococcus aureus. Description: Antibacterial activity against methicillin-resistant Staphylococcus aureus 33829 in in vitro pharmacokinetic model assessed as viable count at 4 times of MIC. It counts as functional. The essentials:
as §4

Test [23] has as its system Staphylococcus aureus. Description: Antibacterial activity against methicillin-resistant Staphylococcus aureus 33815 in in vitro pharmacokinetic model assessed as viable count at 4 times of MIC. It counts as functional. The essentials:
as §5

Test [24] deals with Staphylococcus aureus. Description: AUBKC (0 to 24 hrs) in methicillin-resistant Staphylococcus aureus 33827 infected in in vitro pharmacokinetic model at 1500 mg, iv every 8 hrs using 10^8 CFU/ml inoculum. It counts as functional. The essentials: as §1

On to `C[C@@H](O)[C@H]1C(=O)N2C(C(=O)O)=C(S[C@H]3C[C@@H](C(=O)N4CC[C@H](NC(=O)CNC(=N)N)C4)N(C)C3)[C@H](C)[C@H]12` [TOMOPENEM], for which the AUBC in test [1] is 12.5 log10CFU/ml.hr; in test [6] it was 100.1 log10CFU/ml.hr; in [11] it was 22.7 log10CFU/ml.hr; in test [24], 84.4 log10CFU/ml.hr. The Time in [2] came out at 6 h; in [3], 12 h; in [4], 5 h; in test [14] it was 24 h; in test [18], 12 h. For the same molecule, the “fT>MIC” value is on record as 15% in [5] and 12.8% in test [10]. Also, the log10CFU/ml is reported as 4.4 in test [7]; 5.5 in test [8]; 3.4 in test [9]; 3.8 in test [12]; 3.8 in test [13]; less than 2 in test [15]. Moreover, the log10CFU/ml is reported as 4.2 in [16]; 3.9 in test [19]; 4.2 in [20]; less than 2 in [21]; 5.4 in [22]; less than 2 in [23]. Also, the outcome in [17] was inactive.
